Source: PMC12584159 (Clinical and Translational Science, 2025)
Like-named read-outs stand apart in the source and are kept apart here.

Key:
[1] = Plasma pharmacokinetics of atogepant; type: in vivo, human
Summary of the method: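 Fasted healthy men received a single oral 50 mg ¹⁴C dose. Blood was sampled pre-dose to 168 h, then every 72 h until discharge criteria or Day 29. Samples were centrifuged at ≥2500 g for 10 min at ~4°C, and plasma was stored at −70°C. K₂EDTA plasma was assayed by validated LC–MS/MS (1–1000 ng/mL), with BLQ set to zero. Noncompartmental analysis used actual times; ratios were taken to plasma total radioactivity.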

[2] = Urinary excretion of atogepant and renal clearance; type: in vivo, human; conditions: mean ± SD; for Proportion of administered dose excreted in urine as atogepant (parent drug): LC–MS/MS, urine up to 360 h post‐dose
Summary of the method: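 Urine was collected pre-dose and over 0–4, 4–8, 8–12, 12–24 h, then 24-h intervals until discharge criteria or study end, and stored at −20°C. Atogepant was measured by validated LC–MS/MS (1–1000 ng/mL), with BLQ set to zero. Radioactivity was measured by combustion/LSC. Ae0–t, CLR and fraction of dose excreted were computed.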

[3] = Mass balance: total radioactivity recovered in urine and feces; type: in vivo, human; conditions: N = 6, mean ± SD; for Proportion of radioactive dose excreted in urine (total radioactivity): through last specimen collection
Summary of the method: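 Healthy men received a single oral 50 mg (~200 μCi) ¹⁴C dose in PEG400/Ora-Sweet solution after a ≥10-h fast. Urine was collected in intervals and all feces during confinement; feces were weighed and homogenized. Pre-dose feces set background. Total radioactivity was measured by combustion/LSC, with BLQ (urine <89 dpm/mL, feces <81 dpm/g) set to zero. Collection continued until discharge criteria or Day 29.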

[4] = Metabolite profiling in plasma, urine and feces; type: in vivo, human; conditions: for Feces %DE (dose excreted): feces 0–312 h [n = 1], 0–120 h [n = 3], 0–96 h [n = 2]; for Urine %DE (dose excreted): urine 0–24 h
Summary of the method: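 After a single oral 50 mg ¹⁴C dose, plasma was pooled by Hamilton AUC scheme and extracted with acetonitrile. Urine (0–24 h) was pooled by sample weight, and fecal homogenates with ≥2% dose were acetonitrile-extracted. Profiling used HPLC with radiometric detection and high-resolution MS. Metabolite % was taken from radiochromatogram peak areas. Individual plasma through 312 h was also assayed for M23 by LC–MS/MS.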

[5] = Safety/tolerability; type: in vivo, human; conditions: single 50 mg dose
Summary of the method: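 Safety was monitored in all dosed participants after a single 50 mg oral dose, covering AEs (MedDRA 20.1 or newer), physical exam, 12-lead ECG, vital signs, hematology, coagulation, chemistry and urinalysis. ECG and vitals were taken on Day 1; labs and vitals on Day 2. TEAEs were new or worsening AEs within 30 days of dosing.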

[6] = Phase 3, placebo 1.8%, cited from earlier work
[7] = single 10–60 mg dose; healthy Japanese and White adults; cited from earlier work
[8] = simian chronic toxicology studies; ref internal data; cited from earlier work
[9] = system: CYP3A4, CYP2D6; conditions: human liver microsomes; cited from earlier work
[10] = system: human CGRP receptor; conditions: preclinical studies; cited from earlier work
[11] = system: organic anion transporting polypeptide (OATP); conditions: cited from earlier work
[12] = system: P‐glycoprotein (P‐gp); conditions: cited from earlier work
[13] = system: breast cancer resistance protein (BCRP); conditions: cited from earlier work
[14] = cited from earlier work
[15] = cited from earlier work; remark: listed apart in the source
[16] = first‐generation gepants; cited from earlier work
[17] = plasma, single oral 50 mg, N = 6, mean ± SD

C[C@@H]1[C@H](c2c(F)ccc(F)c2F)C[C@H](NC(=O)c2cnc3c(c2)C[C@@]2(C3)C(=O)Nc3ncccc32)C(=O)N1CC(F)(F)F [Atogepant]
Time after dosing up to which atogepant plasma concentrations were measurable ([1]; LOQ 1 ng/mL): up to 120 h | AUC(0-inf) ([1]; male, human, plasma, po, 50 mg): 2220 ± 966 ng·h/mL | AUC(0-t) ([1]; male, human, plasma, po, 50 mg): 2180 ± 960 ng·h/mL | Cmax ([1]; male, human, plasma, po, 50 mg): 367 ± 189 ng/mL | half-life ([1]; male, human, plasma, po, 50 mg): 1110 ± 714 min | AUC0–t, atogepant/total radioactivity ratio [1, 17]: 0.776 ± 0.167 | AUC0–∞, atogepant/total radioactivity ratio [1, 17]: 0.728 ± 0.172 | C max, atogepant/total radioactivity ratio [1, 17]: 0.997 ± 0.286 | AUC0–∞, atogepant/total radioactivity ratio ([1]; plasma, single oral 50 mg, N = 6, mean ± SD, listed as atogepant): ~ 0.75 | T max, atogepant ([1]; plasma, single oral 50 mg, N = 6, median (range)): 1 (0.98–2.98) hours | Proportion of administered dose excreted in urine as atogepant (parent drug) ([2]; N = 6): 4.84% ± 1.63% | Proportion of administered dose excreted in urine as atogepant (parent drug) ([2]; N = 6, listed as atogepant): Approximately 5% | Urine excretion, atogepant/total radioactivity ratio ([2]; N = 6): 0.605 ± 0.109 | CLR (renal clearance), atogepant ([2]; single oral 50 mg, N = 6): 1.18 ± 0.33 L/h | Urine Ae0–t (total urine atogepant excretion) ([2]; up to 360 h post‐dose): 2.42 ± 0.82 mg | Proportion of radioactive dose excreted in feces (total radioactivity) ([3]; through last specimen collection (336 h, 14 days)): 81% | Proportion of radioactive dose excreted in urine (total radioactivity) [3]: 8% | Proportion of radioactive dose excreted in urine (total radioactivity) ([3]; listed as atogepant): ~ 8% | Disproportionate human metabolites ([4]; comparison of this study to in vivo rat and monkey studies): no disproportionate human metabolites | Feces %DE (dose excreted) ([4]; mean ± SD, ND = not detected or < 1% of dose or AUC0–t, listed as Parent): 42.2 ± 4.2% | Feces %DE (dose excreted) ([4]; mean ± SD, ND = not detected or < 1% of dose or AUC0–t, listed as parent drug): 42% | dose excreted ([4]; human, feces, oral, 50 mg, Share of fecal radioactivity recovery, unabsorbed drug, biliary excretion, and/or intestinal secretion): ~52% | Plasma %AUC0–t (percent of radioactive exposure) ([4]; pooled plasma 0–36 h (0–24 h for one participant), HPLC‐RAD, N = 6, mean ± SD, ND = not detected or < 1% of dose or AUC0–t): 84.7 ± 9.2% | Urine %DE (dose excreted) ([4]; N = 6, mean ± SD, ND = not detected or < 1% of dose or AUC0–t): 5% | Urine %DE (dose excreted) ([4]; N = 6, mean ± SD, ND = not detected or < 1% of dose or AUC0–t, listed as Parent): 5.21 ± 1.69% | Tolerability ([5]; healthy males N = 6): well‐tolerated | ALT or AST elevations ([5]; healthy participants N = 6): no ALT or AST elevations observed | Proportion of patients with ALT and AST elevations ≥ 3× upper limit of normal ([6]; atogepant 10 mg/day): 0.9% | Proportion of patients with ALT and AST elevations ≥ 3× upper limit of normal ([6]; atogepant 30 mg/day): 0.9% | Proportion of patients with ALT and AST elevations ≥ 3× upper limit of normal ([6]; atogepant 60 mg/day): 0.4% | CLR (renal clearance) [7]: 0.9 to 1.5 L/h | No‐observed‐adverse‐effect level [8]: 300 mg/kg | Enzymes metabolizing atogepant [9]: predominantly metabolized via CYP3A4 with minor involvement of CYP2D6 | Affinity, potency and selectivity for the receptor [10]: high affinity, potency, and selectivity | Substrate of OATP [11]: substrate | Substrate of P‐gp [12]: substrate | Substrate of BCRP [13]: substrate | Effect of quinidine (strong P‐gp inhibitor) on atogepant exposure ([14]; clinical DDI study): no clinically relevant increase in atogepant exposure | Effect of co‐administration on atogepant exposure ([14]; multiple‐dose rifampin (strong CYP3A4 and P‐gp inducer)): significantly decreased atogepant exposure | Effect of co‐administration on atogepant exposure ([14]; single‐dose rifampin (OATP inhibitor), healthy participants): significantly increased atogepant exposure | Accumulation with daily dosing [15]: does not accumulate with daily dosing | Bioavailability, tablet vs. PEG solution dosing [15]: higher with tablet vs. PEG solution dosing

O=C(N[C@@H]1CC[C@@H](c2cccc(F)c2F)CN(CC(F)(F)F)C1=O)N1CCC(n2c(=O)[nH]c3ncccc32)CC1 [telcagepant]
Liver toxicity in clinical trials [16]: liver toxicity concerns

O=C(CN1C(=O)C2(CCCC2)NC[C@H]1c1cc(F)cc(F)c1)Nc1ccc2c(c1)C[C@@]1(C2)C(=O)Nc2ncccc21 [MK‐3207]
Liver toxicity in clinical trials [16]: liver toxicity concerns
